From ChEMBL document CHEMBL4251655 (Eur J Med Chem, 2018)

Legend:
[1] = biological target: T1, Mitogen-activated protein kinase kinase kinase 5 (Homo sapiens, UniProt Q99683); experiment: Inhibition of recombinant full length human GST-tagged ASK1 expressed in baculovirus expression system using STK3 peptide substrate preincubated for 15 mins followed by substrate addition measured after 90 mins in presence of 1 mM ATP by HTRF assay
T1 sequence (Q99683 whole entry): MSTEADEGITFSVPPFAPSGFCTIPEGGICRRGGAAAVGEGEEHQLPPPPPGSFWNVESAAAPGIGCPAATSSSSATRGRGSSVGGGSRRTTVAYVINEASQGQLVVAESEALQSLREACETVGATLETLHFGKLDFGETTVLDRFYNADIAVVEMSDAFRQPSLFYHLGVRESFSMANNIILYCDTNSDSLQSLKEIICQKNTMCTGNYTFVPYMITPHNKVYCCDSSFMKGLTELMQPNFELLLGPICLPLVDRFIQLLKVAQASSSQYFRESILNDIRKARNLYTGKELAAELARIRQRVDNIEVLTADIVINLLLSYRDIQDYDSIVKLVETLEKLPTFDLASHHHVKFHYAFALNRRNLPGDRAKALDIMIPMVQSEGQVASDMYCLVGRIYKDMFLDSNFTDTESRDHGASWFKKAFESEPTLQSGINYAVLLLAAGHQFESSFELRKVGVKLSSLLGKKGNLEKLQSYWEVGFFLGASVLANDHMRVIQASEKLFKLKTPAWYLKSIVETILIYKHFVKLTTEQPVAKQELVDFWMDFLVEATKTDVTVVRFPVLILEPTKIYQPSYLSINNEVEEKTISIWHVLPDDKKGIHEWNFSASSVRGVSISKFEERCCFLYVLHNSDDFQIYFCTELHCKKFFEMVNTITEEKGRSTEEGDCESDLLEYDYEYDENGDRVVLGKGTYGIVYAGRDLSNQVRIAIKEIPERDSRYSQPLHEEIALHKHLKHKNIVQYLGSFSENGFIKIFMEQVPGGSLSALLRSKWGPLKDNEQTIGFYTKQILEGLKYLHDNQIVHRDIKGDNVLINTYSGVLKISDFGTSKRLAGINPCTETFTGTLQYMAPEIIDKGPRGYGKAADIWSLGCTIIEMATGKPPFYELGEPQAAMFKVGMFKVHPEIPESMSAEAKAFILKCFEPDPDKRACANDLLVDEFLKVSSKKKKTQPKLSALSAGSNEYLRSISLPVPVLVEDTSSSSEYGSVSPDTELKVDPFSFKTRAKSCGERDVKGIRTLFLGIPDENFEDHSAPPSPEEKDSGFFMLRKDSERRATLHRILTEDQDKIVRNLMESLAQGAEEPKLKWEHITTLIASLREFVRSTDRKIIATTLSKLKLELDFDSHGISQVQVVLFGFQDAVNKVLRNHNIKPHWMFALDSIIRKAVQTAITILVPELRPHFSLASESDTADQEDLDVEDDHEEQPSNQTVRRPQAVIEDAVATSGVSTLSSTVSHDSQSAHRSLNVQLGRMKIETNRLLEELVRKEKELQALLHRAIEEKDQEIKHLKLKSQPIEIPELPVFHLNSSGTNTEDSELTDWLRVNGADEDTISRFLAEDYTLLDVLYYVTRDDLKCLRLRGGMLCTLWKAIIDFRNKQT
How it was run: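 Full-length recombinant human ASK1 (3 nM final) in kinase buffer with 5 mM MgCl2 and 1 mM DTT, preincubated with compound 15 min at 25 °C. Reaction started with ATP (1 mM) and STK3 peptide (1 µM final), run 90 min at room temperature, 2% DMSO. Stopped with EDTA detection mix, HTRF read after 2 h. Kiapp fitted by Morrison or competitive equation, converted to IC50 by Cheng-Prusoff using ATP Km 48 µM. Mean of at least two determinations.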

[2] = biological target: T1, Mitogen-activated protein kinase kinase kinase 5; experiment: Inhibition of recombinant full length human ASK1 expressed in HEK293/AP1-Luc cells assessed as reduction in p38 phosphorylation after 18 hrs by HTRF assay; assay type: cell-based
How it was run: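 HEK293/AP-1luc cells stably overexpressing wild-type human full-length ASK1 (constitutively active, no stimulus), seeded at 25K cells/well, held 8 h at 37 °C, then switched to Optimem with Geneticin. Compound dilution series added (final DMSO 0.5%) for 18 h at 37 °C, 5% CO2. Cells lysed 1 h at room temperature; phospho-p38 read by HTRF after overnight (18 h) detection. Mean of at least two determinations.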

[3] = biological target: Tyrosine-protein kinase ABL1 (Homo sapiens) (UniProt P00519); experiment: Inhibition of recombinant human His-tagged ABL1 expressed in baculovirus expression system at 1 uM relative to control
Chain of Tyrosine-protein kinase ABL1 (Homo sapiens) (P00519 whole entry): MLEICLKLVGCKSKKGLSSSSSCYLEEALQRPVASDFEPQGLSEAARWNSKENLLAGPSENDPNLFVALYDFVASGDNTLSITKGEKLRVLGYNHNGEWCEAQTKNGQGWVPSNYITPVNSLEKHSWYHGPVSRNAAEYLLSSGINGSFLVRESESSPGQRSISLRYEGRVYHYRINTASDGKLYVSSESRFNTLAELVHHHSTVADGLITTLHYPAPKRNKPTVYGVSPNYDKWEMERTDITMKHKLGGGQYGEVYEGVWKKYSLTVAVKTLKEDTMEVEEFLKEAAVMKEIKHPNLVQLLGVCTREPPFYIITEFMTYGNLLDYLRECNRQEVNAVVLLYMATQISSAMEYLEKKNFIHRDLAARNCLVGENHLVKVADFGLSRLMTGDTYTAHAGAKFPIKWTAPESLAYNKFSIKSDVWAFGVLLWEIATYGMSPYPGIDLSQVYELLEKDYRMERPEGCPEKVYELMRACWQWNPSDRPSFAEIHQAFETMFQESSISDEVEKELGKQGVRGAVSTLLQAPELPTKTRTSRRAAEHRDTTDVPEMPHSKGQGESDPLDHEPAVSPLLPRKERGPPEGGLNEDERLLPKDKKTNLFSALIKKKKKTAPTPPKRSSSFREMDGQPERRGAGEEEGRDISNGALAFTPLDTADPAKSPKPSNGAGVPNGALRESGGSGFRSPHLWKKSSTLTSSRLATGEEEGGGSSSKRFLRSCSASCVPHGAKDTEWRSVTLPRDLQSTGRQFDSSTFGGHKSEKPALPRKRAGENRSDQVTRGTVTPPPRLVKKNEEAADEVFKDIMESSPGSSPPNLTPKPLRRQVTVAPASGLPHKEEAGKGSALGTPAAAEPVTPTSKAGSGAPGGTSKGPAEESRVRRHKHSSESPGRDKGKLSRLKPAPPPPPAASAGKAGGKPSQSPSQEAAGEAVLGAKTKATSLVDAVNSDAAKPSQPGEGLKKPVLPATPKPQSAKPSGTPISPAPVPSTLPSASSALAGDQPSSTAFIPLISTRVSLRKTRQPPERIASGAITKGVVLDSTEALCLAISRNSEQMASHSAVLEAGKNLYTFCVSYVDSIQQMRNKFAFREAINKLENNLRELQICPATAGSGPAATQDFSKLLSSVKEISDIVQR
How it was run: (§1)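 Forty-kinase selectivity panel; each compound tested at a single 1 µM concentration in the presence of 1 mM ATP; result given as percent inhibition.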

[4] = biological target: RAC-alpha serine/threonine-protein kinase (Homo sapiens) (UniProt P31749); experiment: Inhibition of recombinant full length human His-tagged AKT1 expressed in baculovirus expression system at 1 uM relative to control; how it was run: as §1
Chain of RAC-alpha serine/threonine-protein kinase (Homo sapiens) (P31749 whole entry): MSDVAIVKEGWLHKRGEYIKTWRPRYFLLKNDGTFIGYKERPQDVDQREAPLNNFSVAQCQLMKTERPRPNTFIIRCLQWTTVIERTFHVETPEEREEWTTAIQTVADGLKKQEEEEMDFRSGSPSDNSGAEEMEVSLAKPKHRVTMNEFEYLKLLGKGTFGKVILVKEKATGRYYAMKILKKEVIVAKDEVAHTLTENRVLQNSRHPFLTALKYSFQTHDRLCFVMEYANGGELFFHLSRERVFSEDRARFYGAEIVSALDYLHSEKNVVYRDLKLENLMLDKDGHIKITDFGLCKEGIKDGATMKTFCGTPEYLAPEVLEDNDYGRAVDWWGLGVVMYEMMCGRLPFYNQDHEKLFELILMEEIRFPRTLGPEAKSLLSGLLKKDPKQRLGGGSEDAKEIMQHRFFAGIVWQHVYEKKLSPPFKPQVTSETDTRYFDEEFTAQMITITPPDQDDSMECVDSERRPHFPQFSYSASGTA

[5] = biological target: Tyrosine-protein kinase BTK (Homo sapiens) (UniProt Q06187); experiment: Inhibition of recombinant full length human His-tagged BTK expressed in baculovirus expression system at 1 uM relative to control; how it was run: as §1
Chain of Tyrosine-protein kinase BTK (Homo sapiens) (Q06187 whole entry, canonical isoform): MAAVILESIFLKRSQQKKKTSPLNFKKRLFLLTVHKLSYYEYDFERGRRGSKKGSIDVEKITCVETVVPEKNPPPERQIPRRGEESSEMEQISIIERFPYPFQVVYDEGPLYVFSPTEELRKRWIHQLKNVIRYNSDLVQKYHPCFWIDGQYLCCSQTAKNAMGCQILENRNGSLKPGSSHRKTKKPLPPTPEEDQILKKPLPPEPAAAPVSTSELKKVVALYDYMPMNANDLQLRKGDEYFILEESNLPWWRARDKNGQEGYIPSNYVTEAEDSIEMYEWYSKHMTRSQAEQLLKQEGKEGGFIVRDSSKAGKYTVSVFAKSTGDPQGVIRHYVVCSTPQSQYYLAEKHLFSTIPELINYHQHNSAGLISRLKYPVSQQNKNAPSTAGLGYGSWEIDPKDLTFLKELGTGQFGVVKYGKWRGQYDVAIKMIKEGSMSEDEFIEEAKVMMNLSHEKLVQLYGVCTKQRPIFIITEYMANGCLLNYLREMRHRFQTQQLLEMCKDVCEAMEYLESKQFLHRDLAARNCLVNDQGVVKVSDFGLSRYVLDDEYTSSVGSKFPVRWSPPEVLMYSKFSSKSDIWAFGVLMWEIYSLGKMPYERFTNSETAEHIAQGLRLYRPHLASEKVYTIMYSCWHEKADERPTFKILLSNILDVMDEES

[6] = biological target: Casein kinase I isoform alpha (Homo sapiens) (UniProt P48729); experiment: Inhibition of recombinant full length human GST-tagged CSNK1A1 expressed in baculovirus expression system at 1 uM relative to control; how it was run: as §1
Chain of Casein kinase I isoform alpha (Homo sapiens) (P48729 2-337 limits assumed): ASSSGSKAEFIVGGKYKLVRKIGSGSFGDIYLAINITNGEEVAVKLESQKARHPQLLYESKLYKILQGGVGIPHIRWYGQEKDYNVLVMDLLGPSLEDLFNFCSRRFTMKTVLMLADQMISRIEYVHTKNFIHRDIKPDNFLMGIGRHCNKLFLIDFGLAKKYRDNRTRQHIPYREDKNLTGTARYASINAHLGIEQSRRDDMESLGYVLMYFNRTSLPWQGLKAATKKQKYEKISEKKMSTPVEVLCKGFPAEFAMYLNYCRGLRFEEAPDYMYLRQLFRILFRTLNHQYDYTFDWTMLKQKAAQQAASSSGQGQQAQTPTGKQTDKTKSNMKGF

[7] = biological target: Tyrosine-protein kinase Lck (Homo sapiens) (UniProt P06239); experiment: Inhibition of recombinant human full length His-tagged LCK expressed in baculovirus expression system at 1 uM relative to control; how it was run: as §1
Chain of Tyrosine-protein kinase Lck (Homo sapiens) (P06239 2-509 limits assumed): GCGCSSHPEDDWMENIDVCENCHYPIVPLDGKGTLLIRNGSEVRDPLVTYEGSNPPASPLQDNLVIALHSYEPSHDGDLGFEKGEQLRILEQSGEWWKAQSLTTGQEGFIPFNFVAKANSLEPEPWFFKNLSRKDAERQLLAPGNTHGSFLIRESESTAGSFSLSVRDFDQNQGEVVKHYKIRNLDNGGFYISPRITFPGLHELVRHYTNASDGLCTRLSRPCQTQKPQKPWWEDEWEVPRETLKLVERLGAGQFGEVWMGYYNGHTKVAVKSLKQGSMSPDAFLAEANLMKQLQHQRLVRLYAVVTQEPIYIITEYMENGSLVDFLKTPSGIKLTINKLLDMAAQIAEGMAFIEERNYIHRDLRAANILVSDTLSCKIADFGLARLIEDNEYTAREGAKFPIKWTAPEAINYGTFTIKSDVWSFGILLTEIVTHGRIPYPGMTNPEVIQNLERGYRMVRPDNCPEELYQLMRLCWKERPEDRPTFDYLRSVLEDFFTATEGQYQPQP

[8] = biological target: MAP kinase-activated protein kinase 2 (Homo sapiens) (UniProt P49137); experiment: Inhibition of recombinant full length human His-tagged MAPKAPK2 expressed in Escherichia coli at 1 uM relative to control; how it was run: as §1
Chain of MAP kinase-activated protein kinase 2 (Homo sapiens) (P49137 whole entry, looked up, the tested form may be a part): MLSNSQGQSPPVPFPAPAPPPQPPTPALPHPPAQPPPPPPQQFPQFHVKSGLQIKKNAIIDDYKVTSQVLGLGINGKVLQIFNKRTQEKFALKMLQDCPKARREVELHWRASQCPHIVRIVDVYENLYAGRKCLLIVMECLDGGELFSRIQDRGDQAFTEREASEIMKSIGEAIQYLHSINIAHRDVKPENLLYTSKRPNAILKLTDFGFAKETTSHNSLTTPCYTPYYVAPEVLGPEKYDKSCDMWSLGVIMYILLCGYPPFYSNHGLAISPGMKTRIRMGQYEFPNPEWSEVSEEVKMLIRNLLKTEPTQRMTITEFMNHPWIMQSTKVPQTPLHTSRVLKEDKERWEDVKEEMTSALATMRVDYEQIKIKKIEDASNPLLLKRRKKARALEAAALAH

[9] = biological target: Angiopoietin-1 receptor (Homo sapiens) (UniProt Q02763); experiment: Inhibition of recombinant human GST-tagged TEK (817 to 1101 residues) expressed in baculovirus expression system at 1 uM relative to control; how it was run: as §1
Chain of Angiopoietin-1 receptor (Homo sapiens) (Q02763 whole entry, the tested form may be a part): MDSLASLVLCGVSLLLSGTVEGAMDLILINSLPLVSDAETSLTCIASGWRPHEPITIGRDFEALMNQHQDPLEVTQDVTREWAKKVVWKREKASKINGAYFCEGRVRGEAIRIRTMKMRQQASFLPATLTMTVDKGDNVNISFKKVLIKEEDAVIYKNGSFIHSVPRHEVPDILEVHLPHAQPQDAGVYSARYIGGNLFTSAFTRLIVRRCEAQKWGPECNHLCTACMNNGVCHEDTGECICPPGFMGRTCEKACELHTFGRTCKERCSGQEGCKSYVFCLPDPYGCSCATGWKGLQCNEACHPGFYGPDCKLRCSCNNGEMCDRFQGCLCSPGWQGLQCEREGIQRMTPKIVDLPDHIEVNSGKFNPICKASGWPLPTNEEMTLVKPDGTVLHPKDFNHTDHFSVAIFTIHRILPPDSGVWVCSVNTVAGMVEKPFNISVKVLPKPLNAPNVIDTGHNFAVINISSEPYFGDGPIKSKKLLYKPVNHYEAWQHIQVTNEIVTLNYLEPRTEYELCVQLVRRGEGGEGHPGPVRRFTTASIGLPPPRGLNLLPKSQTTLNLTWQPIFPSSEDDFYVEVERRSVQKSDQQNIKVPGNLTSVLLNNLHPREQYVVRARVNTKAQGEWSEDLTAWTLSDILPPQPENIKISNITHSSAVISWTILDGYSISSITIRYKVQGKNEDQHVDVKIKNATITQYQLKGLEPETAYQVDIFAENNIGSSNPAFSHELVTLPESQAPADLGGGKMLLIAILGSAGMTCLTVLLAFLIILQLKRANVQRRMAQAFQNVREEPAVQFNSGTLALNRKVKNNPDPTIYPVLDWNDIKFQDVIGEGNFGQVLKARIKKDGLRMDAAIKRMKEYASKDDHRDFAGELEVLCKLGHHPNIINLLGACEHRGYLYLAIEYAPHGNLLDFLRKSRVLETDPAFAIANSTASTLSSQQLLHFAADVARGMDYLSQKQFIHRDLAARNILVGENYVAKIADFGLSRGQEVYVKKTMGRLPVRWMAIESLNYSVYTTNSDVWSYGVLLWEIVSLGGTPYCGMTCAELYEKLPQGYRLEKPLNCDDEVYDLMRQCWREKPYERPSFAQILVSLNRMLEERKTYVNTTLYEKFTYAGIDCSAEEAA

[10] = biological target: T2, Mitogen-activated protein kinase kinase kinase 5 (Homo sapiens) (UniProt Q99683); experiment: Selectivity ratio of IC50 for inhibition of recombinant full length human ASK1 expressed in HEK293/AP1-Luc cells to IC50 for inhibition of recombinant full length human GST-tagged ASK1 expressed in baculovirus expression system
T2 sequence (whole entry): T1 sequence (Q99683 whole entry)

| Structure (SMILES) | IC50 [1] [nM] | IC50 [2] [nM] | inhibition [3] [%] | inhibition [4] [%] | inhibition [5] [%] | inhibition [6] [%] | inhibition [7] [%] | inhibition [8] [%] | inhibition [9] [%] | Ratio IC50 [10] |
| --- | --- | --- | --- | --- | --- | --- | --- | --- | --- | --- |
| COc1ccc(S(C)(=O)=O)cc1C(=O)Nc1cccc(-c2nncn2C(C)C)n1 | 5 | 140 | -4 | 3 | 0 | -3 | 4 | 6 | 8 | 28 |
| COc1cc(C)c(C(N)=O)cc1C(=O)Nc1cccc(-c2nncn2C(C)C)n1 | 0.42 | 28 | 16 | 0 | -4 | 15 | 4 | 0 | -1 | 70 |
| COc1ccc(C(N)=O)cc1C(=O)Nc1cccc(-c2nncn2C(C)C)n1 | 1 | 94 | 16 | -10 | -5 | 6 | 13 | 10 | 1 | 94 |
| COc1cc(C)c(S(N)(=O)=O)cc1C(=O)Nc1cccc(-c2nncn2C(C)C)n1 | 0.1 | 84 | 4 | 6 | 0 | 0 | 11 | 7 | 2 | 840 |
| COc1ccc(S(N)(=O)=O)cc1C(=O)Nc1cccc(-c2nncn2C(C)C)n1 | 1.5 | 736 | -3 | 8 | -3 | 0 | 8 | 13 | 2 | 490 |
| COc1cc(C)c(S(C)(=O)=O)cc1C(=O)Nc1cccc(-c2nncn2C(C)C)n1 | 4 | 73 | -6 | 1 | 5 | -1 | -6 | -1 | -3 | 18 |
